# Source: PubChem
# PG9 Ab binder = small molecules binding HIV-1 gp120 antibody PG9; TR-FRET gp120-PG9 antibody binding; inhibition, % at 6.7 µM; 360,000 tested, 0.43% active; in the data active = inhibition above about 8.5%
# NR1D1 modulator = modulators of human Rev-erb alpha DNA binding | P20393 | Rev-erbα–FITC-DNA binding, fluorescence polarization, 90 min | activity, % at 10 µM | 370,000 tested, 0.79% active;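 active = activity above about 14%, limit read from the data; passing the limit was not always enough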
# NR2E3 ag-1 = NR2E3 (human) agonism; 320,000 tested, 0.12% active; GST-NR2E3/biotin-RetCOR TR-FRET, 1536-well; inhibition of corepressor binding, % at 4.78 µM;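 active = percent inhibition above the cutoff of mean plus 3 SD of all tested compounds, set per screening campaign, cut at about 20% in these data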
# Target sequence (Q9Y5X4 whole entry, looked up): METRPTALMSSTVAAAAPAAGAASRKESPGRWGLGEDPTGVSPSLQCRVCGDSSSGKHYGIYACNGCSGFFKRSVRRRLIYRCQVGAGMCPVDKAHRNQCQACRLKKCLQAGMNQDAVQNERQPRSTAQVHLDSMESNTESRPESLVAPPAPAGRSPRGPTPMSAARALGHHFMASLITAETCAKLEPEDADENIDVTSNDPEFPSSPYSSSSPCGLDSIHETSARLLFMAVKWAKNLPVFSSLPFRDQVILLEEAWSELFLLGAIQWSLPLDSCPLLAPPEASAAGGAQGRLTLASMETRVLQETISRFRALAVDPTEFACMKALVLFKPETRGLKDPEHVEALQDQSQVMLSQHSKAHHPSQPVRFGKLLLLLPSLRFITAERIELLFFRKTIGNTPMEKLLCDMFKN
#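 Format: 1536-well format; test system: GST-NR2E3 and biotin-RetCOR proteins; read-out basis: percent inhibition of TR-FRET ratio; timing: 5 h incubation at 4 °C; detection: time-resolved FRET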
# NR2E3 ag-2 = agonists of human NR2E3 nuclear receptor | Q9Y5X4 | AID 602229 | CHO-S Gal4-NCOR/VP16-NR2E3 two-hybrid, luciferase | inhibition of corepressor binding, % at 3.98 µM | 360,000 tested, 0.35% active;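 active = inhibition above the mean of all tested compounds plus 3 SD, cut at about 70% in these data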;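 note: higher means lower luciferase signal from less NR2E3 corepressor binding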
# NR2E3 ag conf = NR2E3 agonism confirmed in two-hybrid assay; 2,300 tested, 51% active; AID 624378; inhibition, % at 3.98 µM; shares compounds with NR2E3 ag-2; CHO-S mammalian two-hybrid NR2E3-NCOR, luciferase luminescence;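 active = average inhibition above a cutoff equal to the mean inhibition of all tested compounds plus one SD, cut at about 70% in these data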
# GAL4-VP16 luc = GAL4-VP16 reporter inhibition in NR2E3 agonist counterscreen. shares compounds with NR2E3 ag-2. CHO-S GAL4-VP16 luciferase reporter, luminescence. inhibition, % at 3.98 µM. 2,300 tested, 29% active;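 active = mean inhibition above a cutoff equal to the average over all tested compounds plus one standard deviation, cut at about 70% in these data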;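 note: luciferase from a UAS reporter driven by GAL4-VP16 transactivation; higher means less reporter light so more repression of VP16 activity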
# Numbers stand for hits; 0 = inactive; - = no result given. A selection: hits, their analogues and other compounds. The true share with any hit is near 1.5%.
SMILES,PG9 Ab binder,NR1D1 modulator,NR2E3 ag-1,NR2E3 ag-2,NR2E3 ag conf,GAL4-VP16 luc
CCOC(=O)/C(=N\Nc1ccccc1Cl)N1CC(C)OC(C)C1 (stereo not given),0,0,0,0,-,-
Cn1c(/C(C#N)=C(\O)c2cc(Cl)sc2Cl)nc2ccccc21,0,0,0,0,-,-
O=C(CCNS(=O)(=O)c1ccc(OC(F)(F)F)cc1)N1CCN(C/C=C/c2ccccc2)CC1,0,0,0,0,0,0
CC(=O)c1cc(-c2cc(C(=O)O)cc([N+](=O)[O-])c2)c(=O)n2c1CCC2,-,0,-,-,-,-
C=CCNC(=S)N/N=C(\C)c1ccccn1,0,0,0,84.3,0,0
CCOc1ccc(-n2c(SCC(=O)Nc3ccc(S(=O)(=O)Nc4cc(C)nc(C)n4)cc3)nnc2-c2cccc(C)c2)cc1,-,0,-,-,-,-
COc1cccc(OCc2cc(C(=O)N3CCC(c4ccncc4)CC3)no2)c1,0,0,0,85,89,80
COc1ccc(OCC(=O)Nc2ccc3oc(-c4ccncc4)nc3c2)cc1,0,0,0,0,-,-
COC(=O)[C@]12C[C@H](CC(=O)NCCCCc3ccccc3)C(=O)N(CCc3ccc(OC)c(OC)c3)C1=C[C@H](C(C)(C)C)O[C@@H]2C,-,0,-,-,-,-
COC(=O)c1cc(-c2cccc(C#N)c2)c(=O)n2c1CCC2,-,0,-,-,-,-
Cc1ccc(CS(=O)(=O)c2ncc(Cl)c(C(=O)Nc3nnc(C(C)C)s3)n2)cc1,0,0,0,0,0,0
CC(=O)c1ccc(OCc2cc(C(=O)N3CC[C@@H]4CCCC[C@H]4C3)no2)cc1,0,0,0,0,-,-
CSc1cccc(NS(=O)(=O)c2ccc3c(c2)CCN3C(C)=O)c1,0,0,0,72.3,84.5,77.2
CC(C)Oc1ccc(CNC(=O)Cn2c(=O)c3cccn3c3cccnc32)cc1,0,0,0,0,-,-
O=C(CSc1cccc[n+]1[O-])CSc1cccc[n+]1[O-],0,0,0,0,0,0
CCCCNC(=O)OCCCN1CCC2(CCC(c3ccccc3)CC2)C1 (stereo not given),-,0,-,-,-,-
CC(=O)NC(c1ccc(F)c(F)c1)c1nc(-c2ccc(C)c(C)c2)cs1 (stereo not given),0,0,-,0,-,-
Cc1onc(-c2ccccc2Cl)c1C(=O)Nc1ccc(F)c(F)c1,0,0,0,0,-,-
CC(=O)c1cccc(N=c2scc(-c3ccc(S(=O)(=O)N4CCOCC4)cc3)n2CCO)c1,0,0,0,0,82,77
CC(C)(C)C(=O)Nc1ccc(Sc2ccc([N+](=O)[O-])cc2)cc1,0,0,0,0,78.5,0
O=C1c2ccccc2S(=O)(=O)N1Cc1nnc(-c2ccccc2Br)o1,0,0,-,0,-,-
CC(O)(c1ccncc1)c1nc(-c2cccc(C(F)(F)F)c2)cs1 (stereo not given),0,0,-,84.7,93.2,74.3
c1ccc2c(c1)[nH]c1c(N3CCCC3)ncnc12,0,0,0,0,0,0
Cc1cc(NC(=O)Cc2ccccc2)c2ccccc2n1,0,0,0,0,87,0
COC(=O)c1c(C)oc2ccc(N(C(C)=O)S(=O)(=O)c3ccccc3)cc12,0,0,0,97.9,84.5,0
SMILES,PG9 Ab binder,NR1D1 modulator,NR2E3 ag-1,NR2E3 ag-2,NR2E3 ag conf,GAL4-VP16 luc
Cc1ccccc1Cn1nnc(C(=O)Nc2cccc(C)c2C)c1N,0,0,0,0,87,0
Cc1ccc(S(=O)(=O)/N=C2\C=C(Nc3cccc(C(=O)O)c3)C(=O)c3ccccc32)cc1,0,0,0,0,-,-
O=C(Nc1ccccc1)c1ccccc1NS(=O)(=O)c1ccc(Cl)s1,0,0,0,102,99,86
C[C@@H]1[C@@H](O)C[C@@]2(C[C@H](O)c3cc(F)ccc3O2)O[C@H]1c1ccccc1Cl,-,0,-,-,-,-
CCCCCCCCCC[n+]1cccc2c3ccccc3ccc21,0,0,-,96,100,94
COc1ccc(C(=O)O/N=C(\N)c2ccccc2)cc1,0,0,0,0,-,-
NC(=O)c1cc(S(=O)(=O)N2CCCCC2)cs1,0,0,0,0,-,-
O=C(c1ccccc1)c1nn(-c2ccc(Cl)cc2)c(=O)cc1C(F)(F)F,0,0,0,107.7,93.2,0
Nc1ccc(-c2cc3ccccc3oc2=O)cc1,0,0,0,0,0,0
COc1cc(S(=O)(=O)NCc2ccncc2)ccc1Br,0,0,0,95,78,0
CNC(=S)/N=C/NOCc1ccc(Cl)cc1Cl,0,0,0,0,81.7,0
c1cn(CCCNc2ncnc3nc[nH]c23)cn1,0,0,0,0,-,-
Cc1cc(Br)c(S(=O)(=O)NCc2ccncc2)cc1C,0,0,0,82,70,0
CC(C)C[C@H]1COc2cc(Br)ccc2S(=O)(=O)N1Cc1cn(Cc2ccco2)nn1,-,0,-,-,-,-
COC(=O)CNC(=O)CNC(=O)c1nn(-c2ccc(OC)c(OC)c2)c(=O)c2ccccc12,0,0,0,0,-,-
Cn1cccc1CC(=O)NN=C/C=C\c1ccco1,-,0,-,-,-,-
Cn1c(-c2ccc(C#N)cc2)c(C#Cc2ccccc2)c2ccccc21,0,0,-,0,-,-
Cc1ccc(C)c(NC(=O)CN(C)C(=O)c2cccc(S(=O)(=O)N3CCN(Cc4ccccc4)CC3)c2)c1,0,0,0,0,0,0
CC(C)(C)OC(=O)NCCCc1ccc2c(c1)[C@]1(CCC[C@@H](OCc3ccccc3)[C@@H]1NC(=O)CCc1ccccc1)C(=O)N2Cc1ccccc1,-,0,-,-,-,-
CCN1CCN(CCNC(=O)c2ccc(/C=C3\Sc4ccccc4N(Cc4ccccc4F)C3=O)cc2)CC1,0,0,0,0,0,0
O=C(COc1ccccc1F)Nc1ccc2c(c1)OCCO2,0,0,0,73.5,0,0
CCN1/C(=C\c2ccc3cc(C)ccc3[n+]2CC)Sc2cc(C)c(C)cc21,0,0,-,85,98,87
CN(C)c1ccc(C=c2c3ccccc3n3c2c2c([n+]3C)CCCC2)cc1,0,0,-,96,100,91
CCCCC(=O)N1CCN(C(=O)c2ccc3c(c2)nc(C)n3C2CCCC2)CC1,-,0,-,-,-,-
C=CCC1(CC=C)CCCN1C(=O)c1cc(COc2cncc(Cl)c2)on1,0,0,0,89.6,86.6,0
CC1(c2nnnn2-c2ccc3ccccc3c2)CSCC(=O)N1C1CC1 (stereo not given),-,0,-,-,-,-
CCc1ccc2c(c1)C1(NN=C(c3cccc4ccccc34)S1)C(=O)N2 (stereo not given),0,0,0,79.7,0,0
